Measurements: PMC4253050 (Cellular signalling, 2014)

Key:
kB1R [1] = target: T1, kB1R (Homo sapiens, UniProt P46663); assay: Phosphoinositide turnover; type: cell-based; conditions: stably co-expressing HEK cells; 1 μM
T1 sequence (P46663 1-353): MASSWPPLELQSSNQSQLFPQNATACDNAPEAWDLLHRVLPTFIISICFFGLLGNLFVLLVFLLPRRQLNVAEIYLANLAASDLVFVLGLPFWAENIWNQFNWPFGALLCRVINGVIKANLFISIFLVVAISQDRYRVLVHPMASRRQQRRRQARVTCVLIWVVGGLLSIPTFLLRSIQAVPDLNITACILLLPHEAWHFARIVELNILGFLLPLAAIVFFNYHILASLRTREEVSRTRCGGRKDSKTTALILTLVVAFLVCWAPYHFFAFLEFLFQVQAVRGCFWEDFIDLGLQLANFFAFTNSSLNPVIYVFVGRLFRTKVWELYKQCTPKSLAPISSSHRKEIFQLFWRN

kB2R = target: T2, kB2R (Homo sapiens, UniProt P30411); assay: Intracellular Ca2+ response; type: cell-based; conditions: HEK cells stably expressing kB1R and kB2R; first 1 μM DAKD, then 1 μM KD
T2 sequence (P30411 1-391): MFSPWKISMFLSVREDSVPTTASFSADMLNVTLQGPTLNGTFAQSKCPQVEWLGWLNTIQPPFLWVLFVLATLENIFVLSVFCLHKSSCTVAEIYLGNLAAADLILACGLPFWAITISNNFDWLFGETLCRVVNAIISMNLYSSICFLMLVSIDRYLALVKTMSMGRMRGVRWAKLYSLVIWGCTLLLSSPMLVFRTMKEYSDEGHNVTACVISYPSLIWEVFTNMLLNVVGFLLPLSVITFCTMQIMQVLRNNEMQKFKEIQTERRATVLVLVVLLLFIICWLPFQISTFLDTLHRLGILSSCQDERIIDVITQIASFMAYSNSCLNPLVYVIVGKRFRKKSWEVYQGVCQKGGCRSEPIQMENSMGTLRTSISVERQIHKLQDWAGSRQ

[2] = test system: GPCRs coupled with Gαq (LPA); assay: Intracellular Ca2+ response to LPA, HEK cells; type: cell-based, human
Summary of the method: (§1)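 Cross-desensitization in HEK293 cells stably expressing kB1R, loaded with fura-2 (2 μM, 60 min, 37 °C) on polylysine coverslips. Cells were given thrombin or LPA followed by kB1R agonist, or kB1R agonist first and then thrombin or LPA. [Ca²⁺]i was read as 510 nm emission at 340/380 nm excitation.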

[3] = test system: human lung microvascular endothelial cells (HLMVEC); assay: Transendothelial electrical resistance; type: cell-based; conditions: cytokine-treated HLMVEC; 100 nM; BK in the presence of MGTA; n = 4
Summary of the method: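 Primary HLMVEC (passage 3–6) were grown to confluence on gold electrodes coated with 10 μg/ml fibronectin. Cells were cytokine-primed for 16 h with IL-1β plus 100 U/ml IFN-γ, then moved to EBM-2 with 1% FBS for 1 h and impedance-monitored (ECIS) until baseline was stable. BK samples were pretreated with 40 μM MGTA. Cells received ±100 nM BK for 10 min, then 100 nM DAKD or vehicle, with or without 200 μM pyrogallol; TER recorded.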

kB1R [4] = target: T1, kB1R; assay: [3H]DAKD binding and endocytosis assay, cell surface kB1R, HEK293 cells; conditions: HEK cells stably expressing kB1R and kB2R; 10 min, 37 °C (DAKD 1 μM), no acid wash; 4 nM [3H]DAKD 90 min on ice; n=3
Summary of the method: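 Confluent monolayers were rinsed three times in warm PBS and exposed to unlabelled agonist or vehicle (PBS). They were washed with ice-cold PBS, and binding was then done on ice. Cells were washed three times in cold PBS, lysed in 0.2 M NaOH and counted by scintillation. Total binding was taken as label bound in cells given PBS alone.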

kB1R [5] = target: T1, kB1R; assay: [3H]Arachidonic acid release, kB1R-mediated, cells co-expressing kB1R and kB2R; type: cell-based; conditions: stably co-expressing HEK cells (so in the source); 1 μM
Summary of the method: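 Cells at ~80% confluence were labelled for 18–24 h in growth medium with 0.1% FBS and 1 μCi/ml [³H]arachidonic acid. They were washed three times in HAM's/F12 buffer (HEPES, NaHCO₃, 0.1% fat-free BSA), then incubated with agonist in that buffer at 37 °C. Released label in the collected medium was counted by liquid scintillation.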

kB1R [6] = target: T1, kB1R; assay: Intracellular Ca2+ response; type: cell-based; conditions: for effect of pre-stimulation on kB1R response: kB1R expressing cells, discussion summary
Summary of the method: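 Receptor-expressing HEK cells were grown to 80% confluence on polylysine-coated glass coverslips. They were loaded with 2 μM fura-2/AM for 60 min at 37 °C. For pre-stimulation, cells received vehicle or a kinin agonist (e.g. 1 μM BK) for 10 min, then a kB1R agonist. The [Ca²⁺]i rise was quantified as area under the curve and plotted against log dose; n=3, mean ± SE.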

[7] = test system: protease activated receptor; assay: Intracellular Ca2+ response to thrombin, HEK cells; type: cell-based, human
Summary of the method: as §1

[8] = HEK cells stably expressing kB1R
[9] = HEK cells stably expressing kB1R or kB2R

With des-Arg^10-kallidin [DAKD] the IP3 turnover response (kB1R [1]) was “responded robustly”, the “calcium response to 1 μM KD added after pre-stimulation with kB1R agonist” value (kB2R) was “second robust increase” and the “effect of kB1R agonist on calcium response to subsequent LPA” value [2, 8] was “did not reduce the calcium response”. For the same substance, the “increase in TER” value [3] was “substantial and prolonged”, the “inhibition of [3H]-DAKD binding, without acid washing” value (kB1R [4]) was ~ 80% and the “arachidonic acid release response” value (kB1R [5]) was “responded robustly”.
lysophosphatidic acid [LPA] was tested, and the “increase in [Ca2+]i by LPA” value ([2]; HEK cells expressing kB1R) was “relatively lower calcium response than thrombin”, the “cross-desensitization between kB1R, kB2R and LPA” value [2, 9] was “Lack of cross-desensitization” and the “effect of LPA on kB1R response to subsequent DAKD” value (kB1R [6]; [8]) was “did not decrease the kB1R response”. For the same substance, the “effect of pre-stimulation on kB1R response” value (kB1R [6]) was “did not reduce the kB1R response”.
For thrombin, the “effect of thrombin on increase in [Ca2+]i induced by subsequent DABK (1 μM)” value (kB1R [6]; [8]) was “did not inhibit the increase in [Ca^2+]i”, the “effect of pre-stimulation on kB1R response” value (kB1R [6]) was “did not reduce the kB1R response” and the “increase in [Ca2+]i by thrombin” value [7, 8] was “large increase in [Ca^2+]i”. For the same substance, the “cross-desensitization between kB1R, kB2R and thrombin” value [7, 9] was “Lack of cross-desensitization”.
With des-Arg^9 -HOE-140 [des-Arg-HOE140] the “inhibition of [3H]-DAKD binding, without acid washing” value (kB1R [4]) was ~ 80%.
